# Test results taken from ChEMBL document CHEMBL1944560, “Antitumor agents 292. Design, synthesis and pharmacological study of S- and O-substituted 7-mercapto- or hydroxy-coumarins and chromones as potent cytotoxic agents” (2012).
# Columns and labels:
# KB = assay: Antiproliferative activity against human KB cells after 72 hrs by SRB assay; format: functional
# Procedure, shortened: (§1)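 Cells fixed in situ with 10% TCA at time of drug addition as time-zero reference. Drug exposure 72 h after attachment, then 10% TCA fixation and 0.4% SRB in 1% HOAc for 10 min. Unbound dye washed off with 1% HOAc, bound dye dissolved in 10 mM trizma base, absorbance read at 515 nm. GI50 is the concentration halving net protein increase relative to control.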
# [1] = Antiproliferative activity against human KBVIN cells after 72 hrs by SRB assay; format: functional; procedure, shortened: as §1
# A549 [2] = assay: Antiproliferative activity against human A549 cells after 72 hrs by SRB assay; format: functional; conditions: A549, 72 h; procedure, shortened: as §1
# DU-145 = assay: Antiproliferative activity against human DU145 cells after 72 hrs by SRB assay; format: functional; conditions: DU-145, 72 h; procedure, shortened: as §1
# A549 [3] = assay: Antiproliferative activity against human A549 cells after 48 hrs by MTT assay; format: functional, cell-based
# Procedure, shortened: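 A549 seeded at 5 × 10^3 cells/well. Exposed to 0.06, 0.23, 0.94, 3.75, 15 or 60 μg/mL for 48 h, then medium replaced. MTT (5 mg/mL solution) added for 4 h at 37 °C, formazan dissolved in DMSO, absorbance at 570 nm. Viability expressed as % of untreated cells. Mean ± SD of three independent experiments.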
# A549 [4] = assay: Induction of apoptosis in human A549 cells after 48 hrs by DNA fluorochrome Hoechst-staining based fluorescence microscopy; format: functional, cell-based
# Procedure, shortened: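 A549 seeded at 5 × 10^3 cells/well, treated at 0, 1, 5 and 10 µg/mL for 48 h. Monolayer fixed and stained with Hoechst 33258 for 20 min, washed with PBS, examined by fluorescence microscopy. Cells with condensed or fragmented, brightly stained nuclei scored apoptotic. Three independent experiments.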
# A549 [5] = assay: Induction of cell cycle arrest in human A549 cells assessed as G0/G1 phase cells at 1 mg after 48 hrs by FACS-based flow cytometry (reference value: 26.9%); format: functional
# A549 [6] = assay: Induction of cell cycle arrest in human A549 cells assessed as G0/G1 phase cells at 5 mg after 48 hrs by FACS-based flow cytometry (reference value: 26.9%); format: functional
# A549 [7] = assay: Induction of cell cycle arrest in human A549 cells assessed as G0/G1 phase cells at 10 mg after 48 hrs by FACS-based flow cytometry (reference value: 26.9%); format: functional
# A549 [8] = assay: Induction of cell cycle arrest in human A549 cells assessed as G2/M phase cells at 1 mg after 48 hrs by FACS-based flow cytometry (reference value: 6.36%); format: functional
# A549 [9] = assay: Induction of cell cycle arrest in human A549 cells assessed as G2/M phase cells at 5 mg after 48 hrs by FACS-based flow cytometry (reference value: 6.36%); format: functional
# A549 [10] = assay: Induction of cell cycle arrest in human A549 cells assessed as G2/M phase cells at 10 mg after 48 hrs by FACS-based flow cytometry (reference value: 6.36%); format: functional
# A549 [11] = assay: Induction of cell cycle arrest in human A549 cells assessed as S phase cells at 1 mg after 48 hrs by FACS-based flow cytometry (reference value: 66.74%); format: functional
# A549 [12] = assay: Induction of cell cycle arrest in human A549 cells assessed as S phase cells at 5 mg after 48 hrs by FACS-based flow cytometry (reference value: 66.74%); format: functional
# A549 [13] = assay: Induction of cell cycle arrest in human A549 cells assessed as S phase cells at 10 mg after 48 hrs by FACS-based flow cytometry (reference value: 66.74%); format: functional
SMILES,GI50 (KB) [µM],GI50 (A549 [2]) [µM],GI50 (DU-145) [µM],GI50 [1] [µM],also measured
Cc1cc(=O)oc2cc(Sc3cccc(Cl)n3)ccc12,0.92,2.11,1.15,0.92,Activity (A549 [3]): Dose-dependent effect; Activity (A549 [4]): Dose-dependent effect; Activity (A549 [5]): 5.02%; Activity (A549 [6]): 0.67%; Activity (A549 [7]): 0.12%; Activity (A549 [8]): 83.58%; Activity (A549 [9]): 88.98%; Activity (A549 [10]): 83.86%; Activity (A549 [11]): 11.4%; Activity (A549 [12]): 10.36%; Activity (A549 [13]): 16.03%
Cc1cc(=O)oc2cc(Sc3cccc(Cl)[n+]3[O-])ccc12,> 31.3,> 31.3,> 31.3,24.5,
Cc1cccc(CSc2ccc3c(C)cc(=O)oc3c2)c1,> 33.7,> 33.7,> 33.7,> 33.7,
CC(=O)O[C@H]1C(=O)[C@@]2(C)[C@H]([C@H](OC(=O)c3ccccc3)[C@]3(O)C[C@H](OC(=O)[C@H](O)[C@@H](NC(=O)c4ccccc4)c4ccccc4)C(C)=C1C3(C)C)[C@]1(OC(C)=O)CO[C@@H]1C[C@@H]2O [PACLITAXEL],0.00412,0.00546,0.00386,> 1,
Cc1cc(=O)oc2cc(SCc3ccncc3)ccc12,> 35.3,> 35.3,> 35.3,> 35.3,
CCc1cc(=O)c2ccc(Sc3cccc(Cl)[n+]3[O-])cc2o1,> 30,> 30,> 30,> 30,
CCc1oc2c(C)c(OCc3cccc(C(F)(F)F)c3)ccc2c(=O)c1Br,> 22.7,> 22.7,> 22.7,> 22.7,
Cc1cc(=O)oc2cc(SCc3cccnc3)ccc12,> 35.3,> 35.3,> 35.3,> 35.3,
CCc1oc2c(C)c(OCc3ccccc3)ccc2c(=O)c1Br,> 26.8,> 26.8,> 26.8,> 26.8,
Cc1cc(=O)oc2cc(SCc3cccc(OC(F)(F)F)c3)ccc12,14.8,17.4,15.5,15.3,
COc1cc(CSc2ccc3c(C)cc(=O)oc3c2)cc(OC)c1,> 29.2,> 29.2,> 29.2,> 29.2,
Cc1cc(=O)oc2cc(SCc3ccccn3)ccc12,> 35.3,> 35.3,> 35.3,> 35.3,
CCc1oc2c(C)c(OC)ccc2c(=O)c1Br,> 33.6,> 33.6,> 33.6,23.2,
COC(=O)c1cccc(CSc2ccc3c(C)cc(=O)oc3c2)c1,2.06,7.7,14.1,5.41,
Cc1cc(=O)oc2cc(SC3CCOC3=O)ccc12 (stereo not given),> 36.2,> 36.2,> 36.2,> 36.2,
COc1cccc(CSc2ccc3c(C)cc(=O)oc3c2)c1,> 32,> 32,> 32,> 32,
Cc1cc(=O)oc2cc(SCc3cccc(C(F)(F)F)c3)ccc12,> 28.5,> 28.5,> 28.5,> 28.5,
CCc1cc(=O)c2ccc(OCc3cccc(C(F)(F)F)c3)c(C)c2o1,> 27.6,> 27.6,> 27.6,> 27.6,
COc1ccc(Br)c(CSc2ccc3c(C)cc(=O)oc3c2)c1,16,15.3,> 25.6,> 25.6,
CCc1cc(=O)c2ccc(Sc3cccc(Cl)n3)cc2o1,> 31.5,> 31.5,> 31.5,> 31.5,
Cc1cc(=O)oc2cc(SCc3cccc(C#N)c3)ccc12,> 32.5,> 32.5,> 32.5,> 32.5,
COc1cc(CSc2ccc3c(C)cc(=O)oc3c2)c([N+](=O)[O-])cc1OC,> 25.8,> 25.8,> 25.8,> 25.8,

# Second part, led by results:
GI50 (KB) [µM],GI50 (A549 [2]) [µM],GI50 (DU-145) [µM],SMILES,GI50 [1] [µM],also measured
15.1,> 26.6,> 26.6,COc1ccc2c(=O)cc(C(C)Br)oc2c1CBr (stereo not given),17,
> 28.8,> 28.8,> 28.8,CCc1cc(=O)c2ccc(Sc3cccc(Cl)[n+]3[O-])c(C)c2o1,> 28.8,
> 30.8,> 30.8,> 30.8,CCc1cc(=O)c2ccc(OC(C)C)c(CBr)c2o1,> 30.8,
> 34,> 34,27.7,CCc1cc(=O)c2ccc(OCc3ccccc3)c(C)c2o1,24.8,
15.6,19.8,20.9,CCOc1ccc2c(=O)cc(C(C)Br)oc2c1CBr (stereo not given),12.8,
> 30.1,> 30.1,> 30.1,CCc1cc(=O)c2ccc(Sc3cccc(Cl)n3)c(C)c2o1,23.9,
> 31.3,> 31.3,> 31.3,CCc1cc(=O)c2ccc(OCc3cccc(C#N)c3)c(C)c2o1,> 31.3,
> 33.6,> 33.6,> 33.6,CCc1cc(=O)c2ccc(OC)c(CBr)c2o1,> 33.6,
28.6,24.9,24.1,CCc1cc(=O)c2ccc(OCc3cccc(C)c3)c(C)c2o1,24.9,
22.6,> 30.8,> 30.8,CCc1oc2c(C)c(OC(C)C)ccc2c(=O)c1Br,5.84,
> 32.1,> 32.1,> 32.1,CCOc1ccc2c(=O)cc(CC)oc2c1CBr,> 32.1,
12.8,12.8,15.5,CC(C)Oc1ccc2c(=O)cc(C(C)Br)oc2c1CBr (stereo not given),11.4,
> 29.5,> 29.5,> 29.5,CCc1cc(=O)c2ccc(OCC(C)C)c(CBr)c2o1,> 29.5,
10.9,8.71,10.5,CC(C)COc1ccc2c(=O)cc(C(C)Br)oc2c1CBr (stereo not given),9.45,
